In brackets after ≈: the same amount, converted by molar mass. Activity calls are given as the source filed them. The rule behind the calls is not given here.
Experiments:
Felis catus [1] = assay: Effective dose for lowering of blood pressure in anesthetized cat when administered intravenously; NA=Not active; type: functional, organism-based
Method in brief: (§1)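 Cats of either sex, 3–4 kg, under ether induction and chloralose (70 mg/kg iv). Compounds in distilled water or propylene glycol were given iv via the femoral vein at 0.01–10 mg/kg. Fall in mean arterial pressure read 10 min post-dose. ED20 taken graphically from the log dose-response curve, with doses run in triplicate.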

Cavia porcellus [2] = species: Cavia porcellus; assay: Positive inotropic activity was assessed in spontaneously beating guinea pig atria; NA=Not active; type: functional, organism-based
Method in brief: (§2)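 Guinea pig atria, spontaneously beating, in Ringer solution at 32 °C gassed with 95% O2/5% CO2. Isometric force recorded at 0.5–1 g initial tension after 30 min stabilization. Compounds in water or propylene glycol given cumulatively at 0.01–30 μg/mL, with 7 min contact per dose. EC50 for a 50% force increase taken graphically from the dose-response curve, in triplicate.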

Cavia porcellus [3] = species: Cavia porcellus; assay: Positive inotropic activity in spontaneously beating guinea pig atria; type: functional, organism-based; method in brief: as §2
Canis familiaris [4] = assay: Dose required to produce 50 % increase in left ventricular dP/dt max in anesthetized dogs when administered intravenously; type: functional; conditions: Canis lupus familiaris, Heart left ventricle, iv
Method in brief: (§3)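 Male mongrel dogs (10–18 kg), anesthetized with pentobarbital sodium 35 mg/kg iv, then infused with pentobarbitone 3–5 mg/kg per h, intubated and breathing spontaneously. Compounds in distilled water, given iv via the femoral vein in 0.1 mL/kg. Four to six doses between 0.01 and 3 mg/kg, 10–30 min apart. Percent change in LV dP/dt max over the initial value; ED50 taken from the dose-response curve.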

[5] = Acute toxicity in mice when administered intraperitoneally; type: organism-based; conditions: mouse, in vivo, ip
Method in brief: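 Mice (18-20 g), either sex; compound dissolved in distilled water or suspended in 0.5% (carboxymethyl)cellulose, injected ip at 10, 30, 100, 300 and 1000 mg/kg (1 mL/100 g body weight). Animals observed for 48 h. Approximate LD50 calculated by the Campbell and Richter method.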

Felis catus [6] = assay: Effective dose for lowering blood pressure in anesthetized cat when administered intravenously; type: functional; conditions: iv; method in brief: as §1
Canis familiaris [7] = assay: Percent increase of heart rate in anesthetized dogs at a dose of 0.1 mg/kg; type: functional, Canis lupus familiaris
Method in brief: (§4)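 Anesthesia was pentobarbital sodium 35 mg/kg iv, maintained with pentobarbitone 3–5 mg/kg per h. Male mongrel dogs, 10–18 kg, intubated for spontaneous breathing. Aqueous solutions were given iv via the femoral vein at 0.1 mL/kg, in escalating doses with 10–30 min between doses. Mean BP fall and percent heart-rate increase were recorded at each dose, with lead II ECG.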

Canis familiaris [8] = assay: Percent increase of heart rate in anesthetized dogs at a dose of 0.3 mg/kg; type: functional, Canis lupus familiaris; method in brief: as §4
Canis familiaris [9] = assay: Percent increase of heart rate in anesthetized dogs at a dose of 1 mg/kg; type: functional, Canis lupus familiaris; method in brief: as §4
Canis familiaris [10] = assay: Fall in mean blood pressure in anesthetized dogs at a dose of 0.1 mg/kg; type: functional, Canis lupus familiaris; method in brief: as §4
Canis familiaris [11] = assay: Fall in mean blood pressure in anesthetized dogs at a dose of 0.3 mg/kg; type: functional, Canis lupus familiaris; method in brief: as §4
Canis familiaris [12] = assay: Fall in mean blood pressure in anesthetized dogs at a dose of 1 mg/kg; type: functional, Canis lupus familiaris; method in brief: as §4
Canis familiaris [13] = assay: Percent increase of heart rate in anesthetized dogs at a dose of 0.03 mg/kg; type: functional, Canis lupus familiaris; method in brief: as §4
Canis familiaris [14] = species: Canis familiaris; assay: (§5) Percent increase in LV dP/dt max; type: functional, Canis lupus familiaris; method in brief: as §3
Canis familiaris [15] = species: Canis familiaris; assay: as §5; type: functional, Canis lupus familiaris; method in brief: as §3; remark: listed apart in the source
Canis familiaris [16] = species: Canis familiaris; assay: as §5; type: functional, Canis lupus familiaris; method in brief: as §3; remark: listed apart in the source
Canis familiaris [17] = species: Canis familiaris; assay: as §5; type: functional, Canis lupus familiaris; method in brief: as §3; remark: listed apart in the source

Structure (SMILES)	ED20 (Felis catus [1])	EC50 (Cavia porcellus [2])	EC50 (Cavia porcellus [3]) [µg/mL]	ED50 (Canis familiaris [4]) [mg/kg]	LD50 [5] [mg/kg]	ED20 (Felis catus [6]) [mg/kg]	also measured
C=C[C@@]1(C)CC(=O)[C@]2(O)C3(C)C(C(OC(=O)CCN4CCOCC4)C(O)[C@@]2(C)O1)C(C)(C)CC[C@@H]3O.Cl (stereo partly drawn)	inactive	Not Active	–	–	–	–	–
C=C[C@@]1(C)CC(=O)[C@]2(O)C3(C)C(C(OC(=O)CN4CCC(O)CC4)C(O)[C@@]2(C)O1)C(C)(C)CC[C@@H]3O.Cl (stereo partly drawn)	inactive	–	3	–	–	–	–
C=C[C@@]1(C)CC(=O)[C@]2(O)C3(C)C(C(O)C(OC(=O)CN4CCC(O)(c5ccccc5)CC4)[C@@]2(C)O1)C(C)(C)CC[C@@H]3O.Cl (stereo partly drawn)	inactive	Not Active	–	–	–	–	–
C=C[C@@]1(C)CC(=O)[C@]2(O)C3(C)C(C(O)C(OC(=O)CN4CCOCC4)[C@@]2(C)O1)C(C)(C)CC[C@@H]3O.Cl (stereo partly drawn)	–	–	0.35	0.035	25	–	–
C=C[C@@]1(C)CC(=O)[C@]2(O)C3(C)C(C(OC(=O)CN4CCOCC4)C(O)[C@@]2(C)O1)C(C)(C)CC[C@@H]3O.Cl (stereo partly drawn)	–	–	0.5	0.11	82.5	3	–
C=C[C@@]1(C)CC(=O)[C@]2(O)C3(C)C(C(O)C(OC(=O)Cn4cnc5ccccc54)[C@@]2(C)O1)C(C)(C)CC[C@@H]3O (stereo partly drawn)	–	Not Active	–	–	–	10	–
C=C[C@@]1(C)CC(=O)[C@]2(O)C3(C)C(C(OC(=O)CCCN4CCN(C)CC4)C(O)[C@@]2(C)O1)C(C)(C)CC[C@@H]3O.Cl (stereo partly drawn)	–	–	0.2	0.41	65	1	–
C=C[C@@]1(C)CC(=O)[C@]2(O)[C@@]3(C)[C@@H](O)CCC(C)(C)[C@@H]3[C@H](O)[C@H](OC(C)=O)[C@@]2(C)O1 [COLFORSIN]	–	–	0.02 (≈ 0.0487 µM)	0.007	92	0.038	–
C=C[C@@]1(C)CC(=O)[C@]2(O)C3(C)C(C(O)C(OC(=O)CN4C(C)CCCC4C)[C@@]2(C)O1)C(C)(C)CC[C@@H]3O.Cl (stereo partly drawn)	inactive	Not Active	–	–	–	–	–
C=C[C@@]1(C)CC(=O)[C@]2(O)C3(C)C(C(OC(=O)CCCN4CCCCC4)C(O)[C@@]2(C)O1)C(C)(C)CC[C@@H]3O.Cl (stereo partly drawn)	–	Not Active	–	–	–	3	–
C=C[C@@]1(C)CC(=O)[C@]2(O)C3(C)C(C(OC(=O)CCN4CCCCC4)C(O)[C@@]2(C)O1)C(C)(C)CC[C@@H]3O.Cl (stereo partly drawn)	–	–	0.5	0.3	30	1	–
C=C[C@@]1(C)CC(=O)[C@]2(O)C3(C)C(C(OC(=O)CN4CCCCC4)C(O)[C@@]2(C)O1)C(C)(C)CC[C@@H]3O.Cl (stereo partly drawn)	–	–	1.8	0.052	85	3	Heart rate (Canis familiaris [7]): 8.8%; Heart rate (Canis familiaris [8]): 9.8%; Heart rate (Canis familiaris [9]): 13.8%; BP (Canis familiaris [10]): 8.8 mmHg; BP (Canis familiaris [11]): 30.2 mmHg; BP (Canis familiaris [12]): 72 mmHg; Heart rate (Canis familiaris [13]): 6.2%; Activity (Canis familiaris [14]): 64%; Activity (Canis familiaris [15]): 94%; Activity (Canis familiaris [16]): 123%; Activity (Canis familiaris [17]): 48%
C=C[C@@]1(C)CC(=O)[C@]2(O)C3(C)C(C(O)C(OC(=O)C(C)N4CCOCC4)[C@@]2(C)O1)C(C)(C)CC[C@@H]3O.Cl (stereo partly drawn)	–	–	0.27	0.04	30	2	–
C=C[C@@]1(C)CC(=O)[C@]2(O)C3(C)C(C(OC(=O)CN(CC)CC)C(O)[C@@]2(C)O1)C(C)(C)CC[C@@H]3O.Cl (stereo partly drawn)	inactive	Not Active	–	–	–	–	–
C=C[C@@]1(C)CC(=O)[C@]2(O)C3(C)C(C(O)C(OC(=O)CNC(=O)OC(C)(C)C)[C@@]2(C)O1)C(C)(C)CC[C@@H]3O (stereo partly drawn)	inactive	–	9.2 (≈ 17.5 µM)	–	–	–	–
C=C[C@@]1(C)CC(=O)[C@]2(O)C3(C)C(C(O)C(OC(=O)CCCCCCCCCCCN4CCOCC4)[C@@]2(C)O1)C(C)(C)CC[C@@H]3O.Cl (stereo partly drawn)	–	Not Active	–	–	–	1.6	–
C=C[C@@]1(C)CC(=O)[C@]2(O)C3(C)C(C(OC(=O)CN4C(C)CCCC4C)C(O)[C@@]2(C)O1)C(C)(C)CC[C@@H]3O.Cl (stereo partly drawn)	inactive	Not Active	–	–	–	–	–
C=C[C@@]1(C)CC(=O)[C@]2(O)C3(C)C(C(O)C(OC(=O)CN(CC(=O)OC4C(O)C5C(C)(C)CC[C@H](O)C5(C)[C@@]5(O)C(=O)C[C@](C)(C=C)O[C@]45C)Cc4ccccc4)[C@@]2(C)O1)C(C)(C)CC[C@@H]3O (stereo partly drawn)	inactive	Not Active	–	–	–	–	–
C=C[C@@]1(C)CC(=O)[C@]2(O)C3(C)C(C(OC(=O)Cn4c(=O)c5c(ncn5COCCOC)n(C)c4=O)C(O)[C@@]2(C)O1)C(C)(C)CC[C@@H]3O (stereo partly drawn)	inactive	Not Active	–	–	–	–	–
C=C[C@@]1(C)CC(=O)[C@]2(O)C3(C)C(C(OC(=O)CN4CCC(C)CC4)C(O)[C@@]2(C)O1)C(C)(C)CC[C@@H]3O.Cl (stereo partly drawn)	inactive	–	2.6	–	–	–	–
C=C[C@@]1(C)CC(=O)[C@]2(O)C3(C)C(C(OC(=O)CN(C)C4CCCCC4)C(O)[C@@]2(C)O1)C(C)(C)CC[C@@H]3O.ClC(Cl)Cl (stereo partly drawn)	–	Not Active	–	–	–	3.5	–
C=C[C@@]1(C)CC(=O)[C@]2(O)C3(C)C(C(O)C(OC(=O)C(C)N4CCN(C)CC4)[C@@]2(C)O1)C(C)(C)CC[C@@H]3O.Cl (stereo partly drawn)	–	Not Active	–	–	–	10	–
